Results taken from ChEMBL document CHEMBL1139819, “Cyanopyridyl containing 1,4-dihydroindeno[1,2-c]pyrazoles as potent checkpoint kinase 1 inhibitors: improving oral biovailability” (Bioorg Med Chem Lett, 2007).

What was measured:
HeLa = test: Antiproliferative activity against HeLa cells assessed as […] by MTS assay; type: functional, cell-based; details: Homo sapiens
In short: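 MTS proliferation assay in HeLa cells. […] For the combination, the regression baseline was set to the inhibition given by 150 nM doxorubicin alone. The combo/single EC50 ratio indexes potentiation.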

[1] = Antiproliferative activity against H1299 cells assessed as reduction in G2/M cell population by FACS assay; type: functional, cell-based; details: Homo sapiens, NCI-H1299
In short: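 Cell cycle analysis by FACS in H1299 cells. EC50 is the inhibitor concentration that halves the G2/M population induced by 500 nM doxorubicin (combo). It was also measured without doxorubicin (single).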

[2] = target: T1, Serine/threonine-protein kinase Chk1 (Homo sapiens, UniProt O14757); test: Inhibition of recombinant CHK1
T1 sequence (O14757 whole entry): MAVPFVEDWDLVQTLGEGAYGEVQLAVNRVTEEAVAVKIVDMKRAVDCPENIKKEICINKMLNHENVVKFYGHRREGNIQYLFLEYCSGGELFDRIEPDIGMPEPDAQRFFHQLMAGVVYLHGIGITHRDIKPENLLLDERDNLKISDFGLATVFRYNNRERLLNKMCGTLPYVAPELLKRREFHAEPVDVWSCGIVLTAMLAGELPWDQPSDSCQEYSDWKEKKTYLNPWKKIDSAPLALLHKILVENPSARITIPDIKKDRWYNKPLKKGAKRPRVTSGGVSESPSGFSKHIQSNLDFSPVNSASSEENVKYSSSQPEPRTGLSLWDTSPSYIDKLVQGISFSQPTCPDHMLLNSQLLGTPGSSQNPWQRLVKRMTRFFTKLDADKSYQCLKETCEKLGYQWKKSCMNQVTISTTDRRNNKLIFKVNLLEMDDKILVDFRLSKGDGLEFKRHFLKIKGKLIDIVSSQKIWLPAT
In short: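 Substrate is 5 µM human biotinylated Cdc25c peptide. Buffer is 25 mM Hepes pH 7.4, 10 mM MgCl2, Triton X-100, 0.5 mM DTT. ATP at 5 µM plus 33P-ATP, with 2% DMSO. Run 30 min at room temperature, stopped with NaCl/EDTA, then 33P incorporation captured on a Flash Plate.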

[3] = Dissociation constant, pKa of the compound; type: physicochemical
[4] = AUC in mouse at 10 mg/kg, po; type: ADME, organism-based; parameters: dose 10 mg/kg, route oral; details: plasma
In short: (§1)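 Oral dosing in mice at 10 mg/kg. Plasma exposure read as AUC and Cmax.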

[5] = AUC in mouse at 10 mg/kg, ip; type: ADME, organism-based; parameters: dose 10 mg/kg, route intraperitoneal; details: plasma
In short: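 Mice dosed intraperitoneally at 10 mg/kg. Vehicle is 2.5% EtOH, 5% Tween 80, 25% PEG400 in PBS, or for some entries 10% NMP, 20% Solutol, 70% PBS. Plasma exposure is given as AUC.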

[6] = Volume of distribution in mouse at 3.0 mg/kg, iv; type: ADME, organism-based; parameters: dose 3 mg/kg, route intravenous; details: in vivo
[7] = Half life in mouse at 3.0 mg/kg, iv; type: ADME, organism-based; parameters: dose 3 mg/kg, route intravenous; details: in vivo
Mus musculus = test: AUC in mouse at 3.0 mg/kg, iv; type: ADME, organism-based, Plasma; parameters: dose 3 mg/kg, route intravenous; details: in vivo
[8] = Cmax in mouse at 10 mg/kg, po; type: ADME, organism-based; parameters: dose 10 mg/kg, route oral; details: in vivo; in short: as §1
[9] = Oral bioavailability in mouse at 10 mg/kg; type: ADME, organism-based; details: in vivo
[10] = AUC in Nu/Nu mouse at 10 mg/kg/day, po in NMP; type: ADME, organism-based; parameters: route oral; details: plasma
In short: (§2)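 Oral dosing in Nu/Nu mice at 10, 25 or 50 mkd in one of two vehicles, NMP or Phosal.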

[11] = AUC in Nu/Nu mouse at 25 mg/kg/day, po in NMP; type: ADME, organism-based; parameters: route oral; details: plasma; in short: as §2
[12] = AUC in Nu/Nu mouse at 50 mg/kg/day, po in NMP; type: ADME, organism-based; parameters: route oral; details: plasma; in short: as §2
[13] = AUC in Nu/Nu mouse at 10 mg/kg/day, po in phosal; type: ADME, organism-based; parameters: route oral; details: plasma; in short: as §2
[14] = AUC in Nu/Nu mouse at 25 mg/kg/day, po in phosal; type: ADME, organism-based; parameters: route oral; details: plasma; in short: as §2
[15] = AUC in Nu/Nu mouse at 50 mg/kg/day, po in phosal; type: ADME, organism-based; parameters: route oral; details: plasma; in short: as §2

SMILES | EC50 (HeLa) [nM] | IC50 [2] [nM] | pKa [3] | AUC [5] [ng·h/mL] | also measured
COc1cc2c(cc1OC)-c1n[nH]c(-c3ccc(-c4ccc(O)cc4)cc3)c1C2 | > 59000 |  |  |  | EC50 [1]: > 10000 nM
COc1cc2c(cc1OCCN1CCOCC1)Cc1c(-c3ccc(C#N)nc3)n[nH]c1-2 |  | 3.8 |  |  | 
N#Cc1ccc(-c2n[nH]c3c2Cc2ccc(OCCCN4CCCOCC4)cc2-3)cn1 | 5400 | 0.92 | 9.1 |  | AUC [4]: 31 ng·h/mL
N#Cc1ccc(-c2n[nH]c3c2Cc2ccc(OCCCN4CCCCC4)cc2-3)cn1 | 4000 | 2.6 | 9.1 |  | 
COc1cc2c(cc1OCCO)Cc1c(-c3ccc(C#N)nc3)n[nH]c1-2 |  | 3.1 |  | 300 | 
COc1cc2c(cc1OCCN1CCOCC1)-c1[nH]nc(-c3ccc(C#N)nc3)c1C2 |  | 3 |  | 930 | 
N#Cc1ccc(-c2n[nH]c3c2Cc2ccc(OCCCC4CCNCC4)cc2-3)cn1 | 2700 | 1 | 11 |  | 
N#Cc1ccc(-c2n[nH]c3c2Cc2ccc(OCCCN4CCOCC4)cc2-3)cn1 | > 59000 | 3.2 |  | 2600 | AUC [4]: 3000 ng·h/mL; Vd [6]: 7.6 L/kg; half-life [7]: 1.4 h; AUC (Mus musculus): 2000 ng·h/mL; Cmax [8]: 660 nM; bioavailability [9]: 44%
COc1cc2c(cc1OCCc1scnc1C)-c1[nH]nc(-c3ccc(C#N)nc3)c1C2 |  | 1.1 |  |  | 
N#Cc1ccc(-c2n[nH]c3c2Cc2ccc(OCCCc4cccs4)cc2-3)cn1 | > 59000 | 52 | 1.6 |  | 
Cc1ncsc1CCOc1ccc2c(c1)-c1[nH]nc(-c3ccc(C#N)nc3)c1C2 | 7600 | 6.4 | 3.3 |  | 
N#Cc1ccc(-c2n[nH]c3c2Cc2ccc(OCCCCCN4CCOCC4)cc2-3)cn1 | 8100 | 1.4 |  |  | 
N#Cc1ccc(-c2n[nH]c3c2Cc2ccc(NCCN4CCOCC4)cc2-3)cn1 | > 59000 | 7 |  |  | 
N#Cc1ccc(-c2n[nH]c3c2Cc2ccc(NC(=O)CCN4CCOCC4)cc2-3)cn1 | 33000 | 16 |  |  | 
N#Cc1ccc(-c2n[nH]c3c2Cc2ccc(OCCN4CCOCC4)cc2-3)cn1 | > 59000 |  | 5.7 | 5700 | 
CC(=O)N1CCN(CCCCOc2ccc3c(c2)-c2[nH]nc(-c4ccc(C#N)nc4)c2C3)CC1 | 33000 | 1.5 | 6.9 | 2200 | 
N#Cc1ccc(-c2n[nH]c3c2Cc2ccc(CCCCN4CCOCC4)cc2-3)cn1 | 9700 | 1.2 |  |  | 
N#Cc1ccc(-c2n[nH]c3c2Cc2cc(OCCCN4CCOCC4)ccc2-3)cn1 | > 59000 | 6.4 |  |  | 
N#Cc1ccc(-c2n[nH]c3c2Cc2ccc(OCCCn4ccnc4)cc2-3)cn1 | > 59000 | 1.1 | 7.2 |  | 
COc1cc2c(cc1OC)-c1[nH]nc(-c3ccc(C#N)nc3)c1C2 | > 59000 |  |  |  | EC50 [1]: > 10000 nM
CN1CCN(CCCOc2ccc3c(c2)-c2[nH]nc(-c4ccc(C#N)nc4)c2C3)CC1 | 6200 | 1.5 | 9.1 |  | 
N#Cc1ccc(-c2n[nH]c3c2Cc2ccc(OCCCCN4CCOCC4)cc2-3)cn1 | 21000 | 0.75 |  | 10400 | AUC [4]: > 3300 ng·h/mL; Vd [6]: 6.9 L/kg; half-life [7]: 1.4 h; AUC (Mus musculus): 2100 ng·h/mL; Cmax [8]: 770 nM; bioavailability [9]: > 50%; AUC [10]: 6000 ng·h/mL; AUC [11]: 12000 ng·h/mL; AUC [12]: 25000 ng·h/mL; AUC [13]: 5000 ng·h/mL; AUC [14]: 15000 ng·h/mL; AUC [15]: 32000 ng·h/mL
N#Cc1ccc(-c2n[nH]c3c2Cc2cc(OCCN4CCOCC4)ccc2-3)cn1 | > 59000 | 6.5 |  |  | 
COc1cc2c(cc1OCc1ccccn1)Cc1c(-c3ccc(C#N)nc3)n[nH]c1-2 |  | 3.7 |  | 470 | 
COc1cc2c(cc1OCCc1scnc1C)Cc1c(-c3ccc(C#N)nc3)n[nH]c1-2 |  | 2.5 |  |  | 
COc1cc2c(cc1OCCO)-c1[nH]nc(-c3ccc(C#N)nc3)c1C2 |  | 2.6 |  |  | 
N#Cc1ccc(-c2n[nH]c3c2Cc2ccc(OCCOCCN4CCOCC4)cc2-3)cn1 | 29000 | 1.8 | 6.1 | 1700 | 
C[C@@H]1CN(CCCOc2ccc3c(c2)-c2[nH]nc(-c4ccc(C#N)nc4)c2C3)C[C@H](C)O1 | > 52000 | 1 | 6.1 | 3000 | 
